Laboratory results taken from article PMC7815202 (ChemMedChem, 2020).
Where “and” joins values, the source holds several entries; their conditions need not be identical. Equal entries are not always repeated. Where two headings read alike, the source gives them in different places.

What was measured:
bovine spleen ADA [1] = biological target: T1, bovine spleen ADA (Bos taurus, UniProt P56658); test: Cuvette fluorescence assay of ADA; assay type: biochemical
T1 sequence (P56658 1-363): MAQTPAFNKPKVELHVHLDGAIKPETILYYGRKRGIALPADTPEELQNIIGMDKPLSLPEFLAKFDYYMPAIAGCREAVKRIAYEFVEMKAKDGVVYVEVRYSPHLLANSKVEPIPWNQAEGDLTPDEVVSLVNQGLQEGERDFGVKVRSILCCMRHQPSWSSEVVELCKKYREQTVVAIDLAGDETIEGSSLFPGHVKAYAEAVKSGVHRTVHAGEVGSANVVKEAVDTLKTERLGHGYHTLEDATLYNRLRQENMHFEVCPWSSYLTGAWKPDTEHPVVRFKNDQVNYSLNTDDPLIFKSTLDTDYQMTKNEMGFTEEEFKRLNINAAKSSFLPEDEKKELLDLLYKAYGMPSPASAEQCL
Method in brief: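 Bovine spleen ADA, diluted to 1.15 U mL⁻¹ in 50 mM phosphate buffer pH 7.4 and kept on ice. Test compound (final 1–1000 µM, 0.1 µM for one analogue; DMSO stocks) and tzA (1 mM DMSO stock) were stirred 1 min in buffer in a quartz cuvette at 25.0 °C. ADA was then added. Emission at 410 nm (excitation 322 nm) was read every 10 s for 20 min.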

bovine spleen ADA [2] = biological target: T1, bovine spleen ADA; test: HTS plate-reader fluorescence assay of ADA; assay type: biochemical; settings: 200 μM, initial MBP library screen, relative to negative control
ADA [3] = settings: non-HTS assay format; ref 8e; cited from earlier work
ADA [4] = settings: ref Cristalli et al. 1a; cited from earlier work
[5] = converted from IC50 by Cheng-Prusoff, three independent experiments
[6] = cuvette, 25 °C, three independent experiments

Row | IC50 (bovine spleen ADA [1]) [µM] | Ki (bovine spleen ADA [1]) [µM] | Compound | Ki (bovine spleen ADA [1]; [5]) [µM] | IC50 (bovine spleen ADA [1]; [6]) [µM] | percent inhibition of ADA (bovine spleen ADA [2]) | further results
1 |  |  | Oc1ccccc1-c1ncc[nH]1 [Compound 3, 2-imidazolyl phenol] | 77 ± 14 | 93 ± 17 | ~ 83% and 83% | 
2 |  |  | Oc1ccccc1-c1ncco1 [Compound 4, 2-oxazolyl phenol] | 215 ± 12 | 260 ± 14 | 61% | 
3 | 194 ± 4 | 161 ± 3 | C[C@H]1CN=C(c2ccccc2O)O1 [Compound 6, (S)-2-(5-Methyl-4,5-dihydrooxazol-2-yl)phenol] |  |  |  | 
4 | 188 ± 10 | 156 ± 8 | C[C@@H]1CN=C(c2ccccc2O)O1 [Compound 7, (R)-2-(5-Methyl-4,5-dihydrooxazol-2-yl)phenol] |  |  |  | 
5 |  |  | erythro-9-(2-hydroxy-3-nonyl) adenine [EHNA] |  |  |  | IC50 (ADA [3]): 0.023 ± 0.004 µM; Ki (ADA [3]): 0.019 ± 0.004 µM; Ki (ADA [4]): ~0.005 µM
